Measurements taken from ChEMBL document CHEMBL4706740, “Structure-Activity Study of Nitazoxanide Derivatives as Novel STAT3 Pathway Inhibitors” (ACS Med Chem Lett, 2021).
Activity calls are given as the source filed them. The rule behind the calls is not given here.

Columns and labels:
HeLa [1] = assay: Induction of cell cycle arrest in human HeLa cells assessed as accumulation at S phase at 40 uM measured after 24 hrs by flow cytometry analysis (reference value: 34.04%); type: functional
[2] = target: Signal transducer and activator of transcription 3 (Homo sapiens) (UniProt P40763); assay: Inhibition of STAT3 transcriptional activity in human HeLa cells assessed as downregulation of cyclin D1 expression upto 80 uM after 24 hrs by western blot analysis; type: cell-based; conditions: dose microM <=80, time […]
Method in brief: (§1)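 HeLa cells treated 24 h with a concentration series. Total cell lysates probed by Western blot with specific antibodies for the STAT3 target gene products cyclin D1, c-Myc and survivin.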

[3] = Selectivity index, ratio of inhibition of IL-6 induced STAT3 transcriptional activity to inhibition against HEK-Blue IL-6 cells assessed as reduction in cell viability at 10 uM
[4] = target: Signal transducer and activator of transcription 3 (Homo sapiens) (UniProt P40763); assay: Inhibition of STAT3 transcriptional activity in human HeLa cells assessed as downregulation of survivin expression upto 80 uM after 24 hrs by western blot analysis; type: cell-based; conditions: dose microM <=80, time […]; method in brief: as §1
[5] = Cmax in Sprague-Dawley rat at 5 mg/kg, iv; type: ADME, organism-based; design: route intravenous, dose 5 mg/kg; conditions: in vivo
Method in brief: (§2)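 Rats, n = 3 per group, received a single dose either intragastrically (25 mg/kg) or intravenously (5 mg/kg). Plasma concentration–time curves were used to derive t1/2α, t1/2β, Vd/F, CL/F, AUC0–∞, Tmax and Cmax. Absolute oral bioavailability was calculated from the ig and iv data.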

[6] = target: Signal transducer and activator of transcription 3 (Homo sapiens) (UniProt P40763); assay: Inhibition of STAT3 in human HeLa cells assessed as decrease in phosphorylation of STAT3 at Tyr705 cells pretreated with Na3VO4 phosphatase inhibitor measured at 80 uM incubated for 1 hr by Western blot analysis; type: cell-based
Method in brief: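 HeLa cells pretreated 15 min with 25 μM Na3VO4 (phosphatase inhibitor) before compound exposure. p-STAT3 (Tyr705) assessed by Western blot of total cell lysates with specific antibodies and compared with cells not given Na3VO4.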

HeLa [7] = assay: Induction of apoptosis in human HeLa cells assessed as necrotic cells at 40 uM incubated for 24 hrs by Annexin V-FITC/PI staining based flow cytometry (reference value: 0.02%); type: functional
[8] = AUC (0 to infinity) in Sprague-Dawley rat at 25 mg/kg, IG; type: ADME, organism-based; design: route […], time infinity, dose 25 mg/kg; conditions: in vivo, po; method in brief: as §2
HeLa [9] = assay: Induction of cell cycle arrest in human HeLa cells assessed as accumulation at G0/G1 phase at 40 uM measured after 24 hrs by flow cytometry analysis (reference value: 54.16%); type: functional
HeLa [10] = assay: Induction of cell cycle arrest in human HeLa cells assessed as accumulation at G0/G1 phase at 10 uM measured after 24 hrs by flow cytometry analysis (reference value: 54.16%); type: functional
HeLa [11] = assay: Induction of cell cycle arrest in human HeLa cells assessed as accumulation at G2/M phase at 40 uM measured after 24 hrs by flow cytometry analysis (reference value: 11.81%); type: functional
[12] = Antiproliferative activity against human A375 cells assessed as cell growth inhibition measured after 48 hrs by MTT assay; type: functional, cell-based; conditions: A-375, 48 h
HeLa [13] = assay: Effect on Src level in human Hela cells upto 80 uM after 24 hrs by Western blot analysis; type: functional, cell-based; conditions: dose microM <=80, time […]
[14] = Absolute bioavailability in Sprague-Dawley rat at 25 mg/kg, IG; type: ADME, organism-based; conditions: in vivo, po; method in brief: as §2
HT-29 = assay: Antiproliferative activity against human HT29 cells assessed as cell growth inhibition measured after 48 hrs by MTT assay; type: functional, cell-based; conditions: HT-29, 48 h
[15] = target: Signal transducer and activator of transcription 3 (Homo sapiens) (UniProt P40763); assay: Inhibition of STAT3 in human HeLa cells assessed as decrease in phosphorylation of STAT3 at Ser727 after 24 hrs by western blot analysis; type: cell-based; conditions: dose microM <=80, time […]
Method in brief: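 HeLa cells were treated with graded doses for 1 h or 24 h. Total cell lysates were immunoblotted with specific antibodies against p-STAT3 (Tyr705), p-STAT3 (Ser727) and total STAT3.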

HeLa [16] = assay: Induction of apoptosis in human HeLa cells assessed as late apoptotic cells at 20 uM incubated for 24 hrs by Annexin V-FITC/PI staining based flow cytometry (reference value: 4.7%); type: functional
[17] = Apparent volume of distribution in Sprague-Dawley rat at 5 mg/kg, iv; type: ADME, organism-based; conditions: in vivo; method in brief: as §2
[18] = Antiproliferative activity against human U87MG cells assessed as cell growth inhibition measured after 48 hrs by MTT assay; type: functional, cell-based
HeLa [19] = assay: Induction of apoptosis in human HeLa cells assessed as viable cells at 10 uM incubated for 24 hrs by Annexin V-FITC/PI staining based flow cytometry (reference value: 92.45%); type: functional; conditions: read-out: Activity
[20] = target: T1, Signal transducer and activator of transcription 5A (Homo sapiens) (UniProt P42229); assay: Inhibition of STAT5 (unknown origin)
T1 sequence (whole entry): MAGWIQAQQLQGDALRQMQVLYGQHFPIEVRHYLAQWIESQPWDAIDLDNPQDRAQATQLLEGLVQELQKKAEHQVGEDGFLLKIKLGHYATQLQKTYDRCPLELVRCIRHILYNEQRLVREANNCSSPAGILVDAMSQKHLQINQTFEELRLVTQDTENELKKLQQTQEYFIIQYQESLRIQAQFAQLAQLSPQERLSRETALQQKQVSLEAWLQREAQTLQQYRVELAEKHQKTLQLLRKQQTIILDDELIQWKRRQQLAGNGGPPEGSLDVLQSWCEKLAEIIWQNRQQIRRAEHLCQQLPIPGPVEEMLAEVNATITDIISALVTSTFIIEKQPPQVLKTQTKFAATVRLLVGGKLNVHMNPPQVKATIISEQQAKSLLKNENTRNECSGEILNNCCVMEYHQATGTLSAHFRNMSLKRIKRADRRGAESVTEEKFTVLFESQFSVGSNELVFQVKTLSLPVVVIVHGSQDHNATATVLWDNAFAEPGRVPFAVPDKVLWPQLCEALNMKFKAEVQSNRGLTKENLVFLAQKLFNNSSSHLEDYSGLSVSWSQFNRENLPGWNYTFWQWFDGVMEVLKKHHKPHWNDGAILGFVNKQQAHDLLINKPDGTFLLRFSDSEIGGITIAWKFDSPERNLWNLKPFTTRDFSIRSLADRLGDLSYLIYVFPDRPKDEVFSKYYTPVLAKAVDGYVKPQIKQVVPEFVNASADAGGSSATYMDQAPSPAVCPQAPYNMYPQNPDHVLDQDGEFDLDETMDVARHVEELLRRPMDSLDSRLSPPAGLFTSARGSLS

[21] = Cmax in Sprague-Dawley rat at 25 mg/kg, IG; type: ADME, organism-based; design: route […], dose 25 mg/kg; conditions: in vivo, po; method in brief: as §2
[22] = Cytotoxicity against human HEK 293T cells assessed as cell growth inhibition at 10 uM measured after 48 hrs by MTT assay; type: cell-based
[23] = target: Signal transducer and activator of transcription 3 (Homo sapiens) (UniProt P40763); assay: Inhibition of STAT3 in human HeLa cells assessed as decrease in phosphorylation of STAT3 at Tyr705 upto 80 uM measured after 6 hrs by Western blot analysis; type: cell-based; conditions: dose microM <=80, time 6.0 hrs
Method in brief: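 Time course in HeLa cells given 80 μM compound, sampled from 15 min onward through multiple hours; parallel runs at 20 and 40 μM. Total cell lysates Western blotted for p-STAT3 (Tyr705), p-STAT3 (Ser727) and total STAT3.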

A549 = assay: Antiproliferative activity against human A549 cells assessed as cell growth inhibition measured after 48 hrs by MTT assay; type: functional, cell-based; conditions: A549, 48 h

Sequence of Signal transducer and activator of transcription 3 (Homo sapiens) (P40763 whole entry): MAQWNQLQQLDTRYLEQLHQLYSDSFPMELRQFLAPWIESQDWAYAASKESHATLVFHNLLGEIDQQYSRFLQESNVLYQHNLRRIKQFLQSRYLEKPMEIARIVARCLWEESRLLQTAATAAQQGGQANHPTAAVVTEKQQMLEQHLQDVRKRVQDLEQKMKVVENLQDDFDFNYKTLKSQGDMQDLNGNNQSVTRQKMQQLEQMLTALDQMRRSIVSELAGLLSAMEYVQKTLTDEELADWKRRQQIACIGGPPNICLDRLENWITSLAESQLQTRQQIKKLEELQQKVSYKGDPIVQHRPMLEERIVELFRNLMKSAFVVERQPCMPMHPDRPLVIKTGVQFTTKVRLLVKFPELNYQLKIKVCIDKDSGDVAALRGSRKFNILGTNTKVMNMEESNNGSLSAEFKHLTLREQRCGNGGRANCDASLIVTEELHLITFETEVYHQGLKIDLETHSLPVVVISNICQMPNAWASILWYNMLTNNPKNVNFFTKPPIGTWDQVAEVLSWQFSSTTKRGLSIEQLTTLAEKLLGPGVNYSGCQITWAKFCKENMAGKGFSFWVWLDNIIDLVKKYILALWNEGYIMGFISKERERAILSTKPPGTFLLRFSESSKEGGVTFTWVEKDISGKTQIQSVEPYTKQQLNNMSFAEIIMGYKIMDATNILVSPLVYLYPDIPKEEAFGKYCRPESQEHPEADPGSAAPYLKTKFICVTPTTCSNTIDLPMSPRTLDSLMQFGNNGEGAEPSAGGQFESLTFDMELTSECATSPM

In the case of CC(=O)Oc1ccccc1C(=O)Nc1ncc([N+](=O)[O-])s1 [NITAZOXANIDE], the Activity (HeLa [1]) is reported as 22.76%, the inhibition [2] is reported as “Dose-dependent effect” and the “Selectivity Index” value [3] is reported as 2.8. For the same compound, the inhibition [4] was “Dose-dependent effect”, the Cmax [5] was 2800 ng/mL and the inhibition [6] was “Active”. For the same compound, the Activity (HeLa [7]) was 0.06%, the AUC(0-inf) [8] was 3200 ng·h/mL and the Activity (HeLa [9]) was 70.64%. For the same compound, the Activity (HeLa [10]) was 61.96%, the Activity (HeLa [11]) was 6.6% and the IC50 [12] was 31.8 µM. For the same compound, the Activity (HeLa [13]) was “inactive”, the bioavailability [14] was 5.7% and the IC50 (HT-29) was over 50 µM. The inhibition [15] was “Dose-dependent effect”, the Activity (HeLa [16]) was 11.4% and the Vd/F [17] was 0.08 L/kg. For the same compound, the IC50 [18] was 30 µM, the viability at 10 µM (HeLa [19]) was 92.3% and the inhibition [20] was “inactive”. The Cmax [21] was 1000 ng/mL, the inhibition at 48 h, 10 µM [22] was -3.3% and the inhibition [23] was “inactive”. It also gave an IC50 (A549) of over 50 µM.
